Measurements taken from ChEMBL document CHEMBL1154352, “Toll-like receptor 7 selective synthetic oligoribonucleotide agonists: synthesis and structure-activity relationship studies” (J Med Chem, 2009).
Activity calls are given as the source filed them. The calls are words filed in the database; no cut-off is given here.

Assays:
[1] = biological target: Toll-like receptor 3 (Homo sapiens) (UniProt O15455); experiment: Activation of human TLR3 expressed in HEK293 assessed as induction of NF-kappaB activity reporter gene assay; format: cell-based
Toll-like receptor 3 (Homo sapiens), sequence (O15455 whole entry): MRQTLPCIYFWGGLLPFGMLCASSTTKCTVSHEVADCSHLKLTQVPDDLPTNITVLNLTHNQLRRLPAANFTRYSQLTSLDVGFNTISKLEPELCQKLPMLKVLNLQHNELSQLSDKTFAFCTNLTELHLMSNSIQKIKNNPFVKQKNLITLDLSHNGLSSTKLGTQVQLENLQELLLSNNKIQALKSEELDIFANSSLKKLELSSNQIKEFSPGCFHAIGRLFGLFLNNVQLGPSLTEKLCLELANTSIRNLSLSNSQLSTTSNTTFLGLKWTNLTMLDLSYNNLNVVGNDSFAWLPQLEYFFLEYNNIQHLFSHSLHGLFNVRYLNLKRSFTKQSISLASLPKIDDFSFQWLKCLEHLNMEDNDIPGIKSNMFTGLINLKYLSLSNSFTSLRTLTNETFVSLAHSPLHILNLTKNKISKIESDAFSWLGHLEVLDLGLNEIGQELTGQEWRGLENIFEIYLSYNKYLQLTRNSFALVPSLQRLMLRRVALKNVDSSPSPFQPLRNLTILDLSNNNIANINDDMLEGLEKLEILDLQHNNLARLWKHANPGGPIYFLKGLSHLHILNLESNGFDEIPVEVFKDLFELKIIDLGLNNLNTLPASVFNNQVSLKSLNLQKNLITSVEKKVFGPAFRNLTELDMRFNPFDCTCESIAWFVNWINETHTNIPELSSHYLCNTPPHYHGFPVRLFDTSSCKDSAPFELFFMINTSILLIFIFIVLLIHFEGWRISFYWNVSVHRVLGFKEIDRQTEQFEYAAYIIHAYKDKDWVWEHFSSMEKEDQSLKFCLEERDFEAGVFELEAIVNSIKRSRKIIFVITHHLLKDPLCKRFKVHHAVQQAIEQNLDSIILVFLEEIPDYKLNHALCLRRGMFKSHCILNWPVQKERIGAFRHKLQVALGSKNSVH

PBMC [2] = experiment: Immunomodulatory activity in human PBMC assessed as induction of IL12 at 100 ug/ml after 24 hrs; format: functional, cell-based
Summary of the method: (§1)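 Human PBMCs plated at 5 × 10^6 cells/mL; compounds dissolved in PBS added at various concentrations, 37 °C for 24 h. Supernatant cytokines/chemokines quantified with human Luminex multiplex kit.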

[3] = biological target: T1, Toll-like receptor 9 (Mus musculus) (UniProt Q9EQU3); experiment: Activation of mouse TLR9 expressed in HEK293 assessed as induction of NF-kappaB activity reporter gene assay; format: cell-based
T1 sequence (whole entry): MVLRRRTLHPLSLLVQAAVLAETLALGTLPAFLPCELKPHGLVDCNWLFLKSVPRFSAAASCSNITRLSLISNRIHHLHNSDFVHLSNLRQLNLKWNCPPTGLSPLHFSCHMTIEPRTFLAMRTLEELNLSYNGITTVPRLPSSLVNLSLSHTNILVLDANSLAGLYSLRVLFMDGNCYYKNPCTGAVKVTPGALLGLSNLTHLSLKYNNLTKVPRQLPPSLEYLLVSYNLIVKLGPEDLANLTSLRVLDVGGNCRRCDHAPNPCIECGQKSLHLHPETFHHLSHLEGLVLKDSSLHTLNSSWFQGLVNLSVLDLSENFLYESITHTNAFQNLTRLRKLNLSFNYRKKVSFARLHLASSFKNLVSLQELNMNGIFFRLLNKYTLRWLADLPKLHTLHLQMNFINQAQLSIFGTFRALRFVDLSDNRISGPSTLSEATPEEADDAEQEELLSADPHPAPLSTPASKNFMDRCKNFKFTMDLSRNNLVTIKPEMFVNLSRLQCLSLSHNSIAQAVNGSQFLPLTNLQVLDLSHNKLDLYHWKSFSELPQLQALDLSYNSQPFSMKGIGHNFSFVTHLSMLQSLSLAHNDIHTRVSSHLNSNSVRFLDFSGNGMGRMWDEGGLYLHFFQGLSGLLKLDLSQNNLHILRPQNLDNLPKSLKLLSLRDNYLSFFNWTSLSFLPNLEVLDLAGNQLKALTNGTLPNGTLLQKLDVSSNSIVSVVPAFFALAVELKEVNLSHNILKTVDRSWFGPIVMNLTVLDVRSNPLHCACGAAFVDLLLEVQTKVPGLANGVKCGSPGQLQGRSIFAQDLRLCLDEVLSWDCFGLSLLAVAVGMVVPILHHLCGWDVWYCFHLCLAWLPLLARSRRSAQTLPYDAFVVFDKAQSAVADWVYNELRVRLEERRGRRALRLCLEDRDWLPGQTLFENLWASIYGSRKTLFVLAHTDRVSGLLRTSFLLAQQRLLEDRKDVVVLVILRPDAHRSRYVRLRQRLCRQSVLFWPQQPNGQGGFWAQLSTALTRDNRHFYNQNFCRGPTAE

PBMC [4] = experiment: Immunomodulatory activity in human PBMC assessed as induction of IFN-alpha at 100 ug/ml after 24 hrs
PBMC [5] = experiment: Immunomodulatory activity in human PBMC assessed as induction of TNFalpha at 100 ug/ml after 24 hrs; format: functional, cell-based; summary of the method: as §1
[6] = biological target: T2, Toll-like receptor 8 (Homo sapiens) (UniProt Q9NR97); experiment: Activation of human TLR8 expressed in HEK293XL assessed as fold induction of NF-kappaB activity at 50 ug/ml after 18 hrs by reporter gene assay relative to control
T2 sequence (whole entry): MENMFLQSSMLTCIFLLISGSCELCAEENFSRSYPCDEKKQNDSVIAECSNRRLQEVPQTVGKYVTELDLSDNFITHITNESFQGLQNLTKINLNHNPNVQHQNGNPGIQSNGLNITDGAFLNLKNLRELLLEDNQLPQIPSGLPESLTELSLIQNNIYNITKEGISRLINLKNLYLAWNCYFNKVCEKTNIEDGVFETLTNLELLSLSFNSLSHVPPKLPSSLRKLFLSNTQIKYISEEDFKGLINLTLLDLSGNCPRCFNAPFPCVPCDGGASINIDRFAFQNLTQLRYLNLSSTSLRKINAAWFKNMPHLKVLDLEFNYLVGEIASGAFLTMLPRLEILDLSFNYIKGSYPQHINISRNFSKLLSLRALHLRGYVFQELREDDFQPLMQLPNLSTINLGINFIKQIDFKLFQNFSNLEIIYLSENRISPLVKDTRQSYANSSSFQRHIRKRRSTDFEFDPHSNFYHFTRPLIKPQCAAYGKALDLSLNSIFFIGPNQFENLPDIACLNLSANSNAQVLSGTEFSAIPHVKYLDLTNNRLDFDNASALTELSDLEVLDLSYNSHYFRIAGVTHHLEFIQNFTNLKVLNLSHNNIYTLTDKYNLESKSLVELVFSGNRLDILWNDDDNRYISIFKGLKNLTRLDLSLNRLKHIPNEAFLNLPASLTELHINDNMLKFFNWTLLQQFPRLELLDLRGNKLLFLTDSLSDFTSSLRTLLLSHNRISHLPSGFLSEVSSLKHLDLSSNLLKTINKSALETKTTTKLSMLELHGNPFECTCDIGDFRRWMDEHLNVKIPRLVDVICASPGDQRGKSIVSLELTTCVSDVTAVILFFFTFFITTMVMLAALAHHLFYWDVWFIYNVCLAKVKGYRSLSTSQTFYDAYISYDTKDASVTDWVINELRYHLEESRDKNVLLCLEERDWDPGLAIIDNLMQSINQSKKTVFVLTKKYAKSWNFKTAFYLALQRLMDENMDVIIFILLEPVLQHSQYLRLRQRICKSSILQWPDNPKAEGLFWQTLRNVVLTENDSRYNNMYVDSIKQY
Summary of the method: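 HEK293 cells stably expressing human TLR7 or TLR8, transiently transfected with SEAP reporter plasmid; medium replaced, SIMRA compounds added, 18 h incubation. Supernatant SEAP measured by QuantiBlue; expressed as fold increase in NF-κB activity over PBS control. Tabulated data at 50 μg/mL, representative of three independent experiments.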

[7] = Metabolic stability in human serum assessed as full length product remaining after 10 mins by HPLC; format: ADME, cell-free; settings: read-out: Stability
Summary of the method: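 About 0.5 A260 units compound in 1% human serum in PBS, 37 °C; aliquot taken at 10 min, analysed by anion-exchange HPLC for percent intact full-length product.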

Splenocyte [8] = experiment: Immunomodulatory activity in C57BL/6 mouse splenocytes bearing TLR7 receptor assessed as IL12 release at 100 ug/ml after 24 hrs by ELISA; format: functional, cell-based
Summary of the method: (§2)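 C57BL/6 splenocytes in RPMI 1640 with 10% FBS, penicillin/streptomycin, 2 mM L-glutamine, plated at 5 × 10^6 cells/mL; compounds in PBS added, 37 °C for 24 h. Supernatant IL-12 and IL-6 by ELISA; representative of three independent experiments.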

Splenocyte [9] = experiment: Immunomodulatory activity in C57BL/6 mouse splenocytes bearing TLR7 receptor assessed as IL6 release at 100 ug/ml after 24 hrs by ELISA; format: functional, cell-based; summary of the method: as §2

| Activity [1] | Activity [3] | fold change (FC) [6] | remaining at 10 min [7] [%] | Activity (Splenocyte [8]) | Activity (Splenocyte [9]) | SMILES | Activity (PBMC [2]) [pg/mL] | IFN-alpha (PBMC [4]) [pg/mL] | Activity (PBMC [5]) [pg/mL] |
| --- | --- | --- | --- | --- | --- | --- | --- | --- | --- |
| inactive | inactive | 9.2 | 78 | – | – | Nc1ccn([C@@H]2O[C@H](COP(=O)(S)O[C@H]3[C@@H](O)[C@H](n4cnc5c(=O)[nH]c(N)nc54)O[C@@H]3COP(=O)(S)O[C@H]3[C@@H](O)[C@H](n4ccc(=O)[nH]c4=O)O[C@@H]3COP(=O)(S)OCCCO)[C@@H](OP(=O)(S)OC[C@H]3O[C@@H](n4ccc(=O)[nH]c4=O)[C@H](O)[C@@H]3OP(=O)(S)OC[C@H]3O[C@@H](n4cnc5c(=O)[nH]c(N)nc54)[C@H](O)[C@@H]3OP(=O)(S)OC[C@H]3O[C@@H](n4ccc(N)nc4=O)[C@H](O)[C@@H]3OP(=O)(S)OC[C@H]3O[C@@H](n4ccc(=O)[nH]c4=O)[C@H](O)[C@@H]3OP(=O)(S)OC[C@H]3O[C@@H](n4ccc(=O)[nH]c4=O)[C@H](O)[C@@H]3OP(=O)(S)OC[C@H]3O[C@@H](n4cnc5c(=O)[nH]c(N)nc54)[C@H](O)[C@@H]3OP(=O)(S)OC[C@H]3O[C@@H](n4ccc(=O)[nH]c4=O)[C@H](O)[C@@H]3OP(=O)(S)OC[C@H]3O[C@@H](n4cnc5c(=O)[nH]c(N)nc54)[C@H](O)[C@@H]3OP(=O)(S)OCC(O)COP(=O)(S)O[C@H]3[C@@H](O)[C@H](n4cnc5c(=O)[nH]c(N)nc54)O[C@@H]3COP(=O)(S)O[C@H]3[C@@H](O)[C@H](n4ccc(=O)[nH]c4=O)O[C@@H]3COP(=O)(S)O[C@H]3[C@@H](O)[C@H](n4cnc5c(=O)[nH]c(N)nc54)O[C@@H]3COP(=O)(S)O[C@H]3[C@@H](O)[C@H](n4ccc(=O)[nH]c4=O)O[C@@H]3COP(=O)(S)O[C@H]3[C@@H](O)[C@H](n4ccc(=O)[nH]c4=O)O[C@@H]3COP(=O)(S)O[C@H]3[C@@H](O)[C@H](n4ccc(N)nc4=O)O[C@@H]3COP(=O)(S)O[C@H]3[C@@H](O)[C@H](n4cnc5c(=O)[nH]c(N)nc54)O[C@@H]3COP(=O)(S)O[C@H]3[C@@H](O)[C@H](n4ccc(=O)[nH]c4=O)O[C@@H]3COP(=O)(S)O[C@H]3[C@@H](O)[C@H](n4ccc(N)nc4=O)O[C@@H]3COP(=O)(S)O[C@H]3[C@@H](O)[C@H](n4cnc5c(=O)[nH]c(N)nc54)O[C@@H]3COP(=O)(S)O[C@H]3[C@@H](O)[C@H](n4ccc(=O)[nH]c4=O)O[C@@H]3COP(=O)(S)OCCCO)[C@H]2O)c(=O)n1 (stereo not given in full) | 715 | 81.6 | 260 |
| inactive | inactive | 4.7 | – | Active | Active | Nc1ccn([C@@H]2O[C@H](COP(O)(=S)O[C@H]3[C@@H](O)[C@H](n4ccc(=O)[nH]c4=O)O[C@@H]3COP(O)(=S)O[C@H]3[C@@H](O)[C@H](n4ccc(=O)[nH]c4=O)O[C@@H]3COP(O)(=S)O[C@H]3[C@@H](O)[C@H](n4ccc(N)nc4=O)O[C@@H]3COP(O)(=S)O[C@H]3[C@@H](O)[C@H](n4ccc5c(=O)[nH]c(N)nc54)O[C@@H]3COP(O)(=S)O[C@H]3[C@@H](O)[C@H](n4ccc(=O)[nH]c4=O)O[C@@H]3COP(O)(=S)O[C@H]3[C@@H](O)[C@H](n4ccc(N)nc4=O)O[C@@H]3COP(O)(=S)O[C@H]3[C@@H](O)[C@H](n4ccc5c(=O)[nH]c(N)nc54)O[C@@H]3COP(O)(=S)O[C@H]3[C@@H](O)[C@H](n4ccc(=O)[nH]c4=O)O[C@@H]3CO)[C@@H](OP(O)(=S)OC[C@H]3O[C@@H](n4ccc(=O)[nH]c4=O)[C@H](O)[C@@H]3OP(O)(=S)OC[C@H]3O[C@@H](n4ccc5c(=O)[nH]c(N)nc54)[C@H](O)[C@@H]3OP(O)(=S)OCC(O)COP(O)(=S)O[C@H]3[C@@H](O)[C@H](n4ccc5c(=O)[nH]c(N)nc54)O[C@@H]3COP(O)(=S)O[C@H]3[C@@H](O)[C@H](n4ccc(=O)[nH]c4=O)O[C@@H]3COP(O)(=S)O[C@H]3[C@@H](O)[C@H](n4ccc(N)nc4=O)O[C@@H]3COP(O)(=S)O[C@H]3[C@@H](O)[C@H](n4ccc(=O)[nH]c4=O)O[C@@H]3COP(O)(=S)O[C@H]3[C@@H](O)[C@H](n4ccc(=O)[nH]c4=O)O[C@@H]3COP(O)(=S)O[C@H]3[C@@H](O)[C@H](n4ccc(N)nc4=O)O[C@@H]3COP(O)(=S)O[C@H]3[C@@H](O)[C@H](n4ccc5c(=O)[nH]c(N)nc54)O[C@@H]3COP(O)(=S)O[C@H]3[C@@H](O)[C@H](n4ccc(=O)[nH]c4=O)O[C@@H]3COP(O)(=S)O[C@H]3[C@@H](O)[C@H](n4ccc(N)nc4=O)O[C@@H]3COP(O)(=S)O[C@H]3[C@@H](O)[C@H](n4ccc5c(=O)[nH]c(N)nc54)O[C@@H]3COP(O)(=S)O[C@H]3[C@@H](O)[C@H](n4ccc(=O)[nH]c4=O)O[C@@H]3CO)[C@H]2O)c(=O)n1 (stereo not given in full) | 1110 | 385 | 385 |
